Source: ChEMBL document CHEMBL1122627, “Synthesis of certain hydroxy analogues of the antimalarial drug primaquine and their in vitro methemoglobin-producing and glutathione-depleting activity in human erythrocytes” (1984)
Several values for one entry are separate records, joined by “and”; a condition that tells them apart may be missing. Identical values can stand only once.

Experiments:
Format in all cases: functional
Homo sapiens [1] = species: Homo sapiens; assay: In vitro methemoglobin (metHb) forming activity in normal human erythrocytes at 0.05 mM
In short: (§1)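 Blood (30–40 mL) from normal or G6PD-deficient human volunteers, anticoagulated with sodium edetate. Washed erythrocytes suspended to 50% in buffered dextrose saline, incubated with each compound at 37 °C for 2 h. Reaction stopped on ice for 5 min. Cells spun at 1500g for 10 min at 5 °C, washed twice in ice-cold buffered saline dextrose, resuspended to 50%.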

Homo sapiens [2] = species: Homo sapiens; assay: In vitro methemoglobin (metHb) forming activity in normal human erythrocytes.; in short: as §1
Homo sapiens [3] = species: Homo sapiens; assay: In vitro decreasing the GSH content in normal in human erythrocytes at 0.05 mM; in short: as §1
Homo sapiens [4] = species: Homo sapiens; assay: In vitro decreasing the GSH content in normal in human erythrocytes at 0.01 mM; in short: as §1
Homo sapiens [5] = species: Homo sapiens; assay: In vitro methemoglobin (metHb) forming activity in Glucose-6-phosphate dehydrogenase- (G6PD-) deficient human erythrocytes at 0.05 mM; in short: as §1

| SMILES | Methemoglobin (Homo sapiens [1]) | Methemoglobin (Homo sapiens [2]) | GSH level (Homo sapiens [3]) | GSH level (mg) (Homo sapiens [4]) | Methemoglobin (Homo sapiens [5]) |
| --- | --- | --- | --- | --- | --- |
| CC(CCCN)Nc1cc(O)cc2cccnc12 (stereo unspecified) | 1.1% | 1.1% | 63.4% and 44.8% | 63.8% and 45.8% | 1.7% and 1.2% |
| COc1cc(NC(C)CCCN)c2ncccc2c1O (stereo unspecified) [5-HYDROXYPRIMAQUINE] | 12.8% | 3.4% |  |  |  |
| Nc1cc(O)c(O)c2cccnc12 [5,6-DIHYDROXY-8-AMINOQUINOLINE] | 22.3% | 4.8% |  |  |  |
| COc1cc(N)c2ncccc2c1O | 34.2% |  |  |  | 43.8% and 22.3% |
| COc1cc(NC(C)CCCN)c2ncccc2c1 (stereo unspecified) [PRIMAQUINE] | 1% |  | 60% and 47.4% |  | 1.3% |
| CC(CCCN)Nc1cc(O)c(O)c2cccnc12 (stereo unspecified) [5-HYDROXYDESMETHYLPRIMAQUINE] | 16.3% | 4.2% |  |  |  |
